According to ChEMBL document CHEMBL1122612, “7-(Ethoxycarbonyl)-6,8-dimethyl-2-phenyl-1(2H)-phthalazinone derivatives: synthesis and inhibitory effects on platelet aggregation” (J Med Chem, 1984):

Species on record: Oryctolagus cuniculus
Test: Inhibition of arachidonic acid induced platelet aggregation in rabbit platelet rich plasma, range 5-10
Type: functional
Conditions: read-out: ED50 (the source's name)
Procedure, shortened: (§1)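 Rabbit blood drawn from the carotid artery (pentobarbital anaesthesia, 35 mg/kg iv) into 3.8% sodium citrate (1/10 volume). PRP obtained by spinning at 150g for 15 min; 3.5-4.5 × 10^5 platelets/μL. Compound in Me2SO (≤0.5% final) preincubated 3 min at 37 °C with 1200 rpm stirring. Aggregation then started with 137 μM AA (final) and read turbidimetrically. Inhibition = maximum deflection relative to vehicle; ED50 range from three experiments.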

Structure (SMILES)	EC50 [µM]
CCOC(=O)c1c(C)cc2cnn(-c3ccccc3C)c(=O)c2c1C	5
CCOC(=O)c1c(C)cc2cnn(-c3ccc(OC)cc3)c(=O)c2c1C	5

Species on record: Oryctolagus cuniculus
Test: Inhibition of arachidonic acid induced platelet aggregation in rabbit platelet rich plasma, range 2-5
Type: functional
Conditions: read-out: ED50 (the source's name)
Procedure, shortened: as §1

Structure (SMILES)	EC50 [µM]
CCOC(=O)c1c(C)cc2cnn(-c3ccccc3)c(=O)c2c1C	2
CCOC(=O)c1c(C)cc2cnn(-c3ccccc3F)c(=O)c2c1C	2
CCOC(=O)c1c(C)cc2cnn(-c3ccccc3Cl)c(=O)c2c1C	2
CCOC(=O)c1c(C)cc2cnn(-c3ccc(N)cc3)c(=O)c2c1C	2

Species on record: Oryctolagus cuniculus
Test: Inhibition of arachidonic acid induced platelet aggregation in rabbit platelet rich plasma, range 25-50
Type: functional
Conditions: read-out: ED50 (the source's name)
Procedure, shortened: as §1

Structure (SMILES)	EC50 [µM]
CCOC(=O)c1c(C)cc2cnn(-c3ccc(C)cc3)c(=O)c2c1C	25
CCOC(=O)c1c(C)cc2cnn(-c3ccc(O)cc3)c(=O)c2c1C	25

Tested on: not listed separately
Test: Inhibition of human platelet cAMP Phosphodiesterase
Type: functional
Conditions: not given
Procedure, shortened: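 Low-Km cAMP phosphodiesterase from human platelets, prepared and assayed per an earlier method. Result expressed as IC50, the μM concentration inhibiting enzyme activity by 50%.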

Structure (SMILES)	IC50 [µM]
CCOC(=O)c1c(C)cc2cnn(-c3ccccc3)c(=O)c2c1C	10
COc1ccc(Cc2nccc3cc(OC)c(OC)cc23)cc1OC [PAPAVERINE]	0.55
CCOC(=O)c1c(C)cc2cnn(-c3ccccc3Cl)c(=O)c2c1C	34

Species on record: Oryctolagus cuniculus
Test: Inhibition of arachidonic acid induced platelet aggregation in rabbit platelet rich plasma
Type: functional
Conditions: read-out: ED50 (the source's name)
Procedure, shortened: as §1

Structure (SMILES)	EC50 [µM]
CCOC(=O)c1c(C)cc2cnn(-c3ccc(C)c(Cl)c3)c(=O)c2c1C	≥ 50
CCOC(=O)c1ccc(-n2ncc3cc(C)c(C(=O)OCC)c(C)c3c2=O)cc1	≥ 50
CCOC(=O)c1c(C)cc2cnn(-c3ccc(C(=O)O)cc3)c(=O)c2c1C	≥ 50
COc1cc2cnn(-c3ccccc3)c(=O)c2cc1OC	≥ 100
CCOC(=O)c1c(C)cc2cnn(-c3ccc([N+](=O)[O-])cc3)c(=O)c2c1C	≥ 50
CCOC(=O)c1c(C)cc2cnn(-c3ccc(S(C)(=O)=O)cc3)c(=O)c2c1C	≥ 50
COc1ccc(-n2ncc3cc(OC)c(OC)cc3c2=O)cc1	≥ 100
COc1cc2cnn(-c3ccccc3Cl)c(=O)c2cc1OC	≥ 100
CCOC(=O)c1c(C)cc2cnn(-c3ccc(F)cc3)c(=O)c2c1C	≥ 50
CCOC(=O)c1c(C)cc2cnn(-c3cccc(OC)c3)c(=O)c2c1C	≥ 50
CCOC(=O)c1c(C)cc2cnn(-c3ccc(OC)c(OC)c3)c(=O)c2c1C	≥ 50
COc1ccc(-n2ncc3cc(OC)c(OC)cc3c2=O)cc1OC	≥ 100
CCOC(=O)c1c(C)cc2cnn(-c3ccc(NC(C)=O)cc3)c(=O)c2c1C	≥ 50

Species on record: Oryctolagus cuniculus
Test: Inhibition of arachidonic acid induced platelet aggregation in rabbit platelet rich plasma, range 50-100
Type: functional
Conditions: read-out: ED50 (the source's name)
Procedure, shortened: as §1

Structure (SMILES)	EC50 [µM]
CCOC(=O)c1c(C)cc2cnn(-c3cccc(C)c3)c(=O)c2c1C	50
